# Sampled rows, rich in hits. Any-hit rate of the full collection: about 6.8%.
# AI-2 QS mod – Vibrio harveyi AI-2 quorum sensing modulators, primary screen, JMH597 strain, luminescence/OD600 ratio; hit rate 0.4% among 300,000; AID 2094, 2009; Vibrio harveyi JMH597 AI-2 luminescence/OD600 ratio, 9 h; stronger effect = lower value; strain lacks LuxN and CqsS sensors; 0 = neutral-control median; activity change, % at 7.5 µM; in the data active means activity change below about -75%, passing the limit was not always enough;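 further: luminescence divided by OD600 gain over 9 h not by final OD600 alone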
# core dimer inh – inhibitors of HCV core protein dimerization, primary screen, biochemical, TR-FRET, high-throughput; AID 1899, 2009; TR-FRET GST/Flag-core106 dimerization, 1536-well; hit rate 0.33% among 300,000; inhibition, % at 5 µM;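 active means inhibition above the mean of all tested compounds plus 3 SD, set per screening campaign, cut at about 45% in these data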
#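 Material: GST/Flag-tagged HCV core106 proteins. Incubation: 4 h, 22.5 °C incubation. Read-out basis: inhibition (%) from 671 over 617 nm ratio. Measured by: TR-FRET, excitation 340 nm, emission 617 and 671 nm.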
# HSF-1 act – HSF-1 activators, primary screen, NIH3T3-HGL cells, MG132 stress, luminescence, single point; NIH3T3-HGL HSF-1 luciferase reporter, 8 h; 100% = twice DMSO control signal; activation, % at 9 µM; hit rate 1.7% among 300,000;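 active means mean replicate activation of at least 50% with a set share of replicates each reaching 50%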;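 further: 0% = median of the neutral control wells and 100% = twice that signal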
# PHOSPHO1 block – PubChem AID 1565; recombinant PHOSPHO1, absorbance phosphatase assay; hit rate 1.1% among 290,000; inhibition, % at 13.3 µM; in the data active means inhibition above about 60%
# HSF1 inhib – HSF1 inhibitors in luciferase reporter cells, primary screen, cell-based, NIH3T3, luminescence; NIH3T3-HGL HSE-luciferase, MG132-induced, luminescence 8 h; stronger effect = lower value; activity change, negative = inhibition, % at 7.5 µM (by protocol); hit rate 0.77% among 300,000;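 active means more than half of replicate wells show activity change below -50%, luminescence cut by over half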;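 further: luciferase reports HSF-1 transcriptional activity via heat shock element; 0% = median of DMSO wells and -100% = zero luminescence signal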
# ALR H2O2 inh – inhibitors of human ALR sulfhydryl oxidase, primary screen, biochemical, H2O2 detection, HRP-luminol luminescence, single point. purified ALR, DTT oxidation. hit rate 3.8% among 290,000. inhibition, % (no concentration beside the values). FAD-linked sulfhydryl oxidase ALR (Homo sapiens), P55789;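 active means mean replicate inhibition above about 79%, with every replicate also reaching it, limit read from the data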
# Target sequence (P55789 whole entry, looked up): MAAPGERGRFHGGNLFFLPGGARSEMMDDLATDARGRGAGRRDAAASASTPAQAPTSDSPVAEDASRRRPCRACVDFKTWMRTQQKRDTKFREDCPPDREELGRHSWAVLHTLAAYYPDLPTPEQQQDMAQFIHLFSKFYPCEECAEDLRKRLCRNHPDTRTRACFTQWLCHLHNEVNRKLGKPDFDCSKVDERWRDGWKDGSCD
# An asterisk follows results filed as active; nt = not tested or not shown.
SMILES,AI-2 QS mod,core dimer inh,HSF-1 act,PHOSPHO1 block,HSF1 inhib,ALR H2O2 inh
O=C(Oc1ccc2c(c1)OCO2)c1ccc(F)cc1Cl,11,-1,63*,17,26,nt
Cc1ccccc1-c1cc(=O)c2c(O)cccc2o1,-1,9,57*,-1,27,5
NC(=S)N/N=C/c1c[nH]c2ccccc12,16,-6,-12,-20,-1,99*
COc1cccc(NC(=O)CSc2cccc[n+]2[O-])c1,nt,nt,nt,nt,nt,-14
COc1ccc(N2CCN(C(=O)c3ccc(CS(=O)c4cccc(C)c4)o3)CC2)cc1 (configuration not stated),-2,2,16,26,3,99*
COc1ccc(CCNC(=O)Nc2cccc([N+](=O)[O-])c2)cc1OC,13,-2,71*,39,26,-2
Cc1cc(NC(=O)CSc2nc(=O)n(CCN(C)C)c3c2CCCC3)no1,8,-1,2,nt,-11,8
O=C(COC(=O)Cc1ccsc1)NC1CCCCCC1,7,2,23,5,10,18
O=C(c1ccc(Cn2cc(Cl)cn2)cc1)N1CCN(c2ccccc2)CC1,15,2,-3,-46,-3,98*
CCOC(=O)CSC1=Nc2ccccc2C2=NC(CC(=O)NCc3cccs3)C(=O)N12 (configuration not stated),18,2,1,35,-3,-12
CC1CN(C(=O)c2cc(S(=O)(=O)N(C)c3ccc(F)cc3)ccc2Cl)CC(C)O1 (configuration not stated),16,-3,-76,37,-71*,11
CC(C)C(=O)Nc1cccc(NC(=O)c2ccc(Cl)cc2Cl)c1,19,-3,10,-8,-3,5
O=c1cc(CSc2ccc(Cl)cc2)nc(-c2ccccn2)[nH]1,28,-1,136*,nt,124,-11
CCOC(=O)c1cc(-c2ccc(OC)cc2)n[nH]1,37,0,-12,28,-8,nt
O=[N+]([O-])c1ccc(-n2nnnc2-c2ccccc2)c([N+](=O)[O-])c1,68,-8,231*,2,244,-53
CCn1cc(C(=O)N2CCCC(C(=O)c3ccc4ccccc4c3)C2)cn1 (configuration not stated),23,-10,16,43,8,-6
CCS(=O)(=O)c1ccc(O)c(NC(=O)CCCC(=O)O)c1,12,-4,12,27,-4,-1
N#CCC(=O)Nc1sc2c(c1C(N)=O)CCCC2,-5,5,17,-7,3,90*
NC(=O)C1CCN(C(=O)COc2ccc3ccccc3c2)CC1,9,-4,-5,-14,0,-15
CCN(CC)c1ccc(/C=C2\CCC(/C=N/NC(=O)c3ccc(=O)n(C)c3)=C2N2CCOCC2)cc1,20,-18,2,-10,1,100*
CCN(CC)S(=O)(=O)c1ccc(C(=O)OCC(=O)N2CCN(C(=O)c3ccco3)CC2)cc1,21,-6,53*,-7,14,3
S=c1[nH]nc(Cc2noc3ccccc23)n1-c1ccccc1,13,-14,-27,-80,-10,86*
Cc1ccc(-c2c[nH]c(=S)n2-c2ccccc2F)cc1,-13,3,-32,36,-16,98*
O=C(Nc1ncccc1O)c1ccc(Oc2ccccc2)cc1,-58,-6,88*,47,47,-3
CCN1CCN(c2ccc(N=Cc3ccccc3O)cc2)CC1,-14,0,4,15,-8,98*
CCC(C)n1ncn(-c2ccc(N3CCN(c4ccc(OC)cc4)CC3)cc2)c1=O (configuration not stated),3,6,-11,-15,-3,-9
N#CC1=C(N2CCOCC2)/C(=C\c2ccccc2)CC1,16,10,-2,-13,0,93*
CCCOC1CCCN(C(=O)c2cc(COc3c(F)cccc3F)on2)C1 (configuration not stated),15,11,58*,-11,42,-12

# High-throughput results: PubChem BioAssay, several laboratories
